Screening results: PubChem BioAssay, several laboratories
CXCR6 block: CXCR6 receptor inhibitors, primary screen, cell-based, beta-arrestin, luminescence, CHO-K1 PathHunter, 1536-well; C-X-C chemokine receptor type 6 (Homo sapiens), O00574; inhibition, % at 20 µM; actives 0.36% (n = 360,000); AID 602244, 2012; in the data active means inhibition above about 34%, passing the limit was not always enough;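 further: antagonist mode with CXCL16 agonist at 10 nM final; 0% = 10 nM CXCL16 with DMSO and 100% = unstimulated wells without agonist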
Target sequence (O00574 whole entry, looked up): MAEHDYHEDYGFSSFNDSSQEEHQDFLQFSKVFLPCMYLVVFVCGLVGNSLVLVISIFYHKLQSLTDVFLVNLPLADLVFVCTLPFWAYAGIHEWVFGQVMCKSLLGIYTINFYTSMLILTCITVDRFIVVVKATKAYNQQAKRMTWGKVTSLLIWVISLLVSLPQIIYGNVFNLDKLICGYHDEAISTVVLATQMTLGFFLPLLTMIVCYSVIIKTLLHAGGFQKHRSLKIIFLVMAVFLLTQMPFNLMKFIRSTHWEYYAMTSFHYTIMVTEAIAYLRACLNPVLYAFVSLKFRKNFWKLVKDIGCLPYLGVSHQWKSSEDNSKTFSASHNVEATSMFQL
APJ ag: agonists of human apelin receptor APJ, primary screen, CHO-K1 cells, PathHunter beta-arrestin, luminescence | actives 0.11% (n = 330,000) | 0% DMSO wells, 100% apelin | activation, % at 20 µM | AID 2520, 2010 | P35414;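 active means activation more than six SD over the plate average, tested at 20 µM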;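 further: 0% = DMSO alone and 100% = apelin-13 at 10 nM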
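Assay system: CHO-K1 APJ beta-arrestin complementation cell line / Compound: single test compound dose, 20 µM final, 1% DMSO / Times: overnight seeding, 90 min compound at 25 °C, 1 h detection / Technique: beta-gal luminescence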
PKA-R1A act: activators of PKA-R1A holoenzyme, primary screen, biochemical, fluorescence polarization, Cy5-IP20, bovine R1A, mouse PKAc. PKA-R1A dissociation; scaled: DMSO 0%, 113 µM cGMP 100%. actives 0.083% (n = 340,000). activation, % at 11.4 µM. cAMP-dependent protein kinase type I-alpha regulatory subunit (Bos taurus) + …;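 active means percent activation above the mean of all tested compounds plus 3 SD, cut at about 19% in these data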;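 further: higher means more PKAc released from R1A so a rise in polarization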
CCR6 antagonist: CCR6 receptor antagonists, primary screen, cell-based, CHO-K1, luminescence, beta-arrestin, uHTS | CHO-K1 CCR6 PathHunter beta-arrestin, CCL20-stimulated | inhibition, % at 20 µM | C-C chemokine receptor type 6 (Homo sapiens), P51684 | actives 0.49% (n = 340,000);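 active means compounds whose inhibition of the agonist-driven luminescence signal at 20 µM reaches about 50%, limit read from the data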;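 further: cells stimulated with CCL20 at 14 nM final; plate controls were DMSO with CCL20 for no effect and DMSO without agonist for full effect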
APJ antag: antagonists of human apelin receptor APJ, primary screen, CHO-K1 cells, beta-arrestin complementation, luminescence; P35414; AID 2521, 2010; inhibition, % at 20 µM; actives 0.32% (n = 330,000);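 active means inhibition above about 40% at 20 µM, limit read from the data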;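 further: cells challenged with 10 nM apelin-13 agonist together with compound; plate controls were apelin-13 plus DMSO wells for no effect and DMSO wells lacking apelin-13 for full effect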
PKA-R2B activ: activators of PKA-R2B holoenzyme, primary screen, biochemical, fluorescence polarization, Cy5-IP20, human | PKA-R2B holoenzyme dissociation; R2B truncated from residue 108, S112A mutant; 0% DMSO only, 100% 113 µM cGMP | actives 0.079% (n = 340,000) | activation, % at 11.4 µM | cAMP-dependent protein kinase catalytic subunit beta (Homo sapiens) + cAMP-dependent …;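 active means activation above a cutoff set at the mean over all compounds plus 3 SD, cut at about 18% in these data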;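 further: higher means more holoenzyme dissociation and a rise in polarization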
* = called active by the depositor; · = no result shown. Rows were chosen to be rich in hits. Some 0.88% of all compounds tested hit in one or more screens of this group.

SMILES	CXCR6 block	APJ ag	PKA-R1A act	CCR6 antagonist	APJ antag	PKA-R2B activ
N#Cc1ccccc1Cn1cc(/C=C/[N+](=O)[O-])c2ccccc21	35	3	-3	55*	-14	3
O=C(Nc1cccc(-n2cnnn2)c1)c1cnccc1Cl	-3	-2	0	-4	-5	2
Cc1ccccc1C1N=C2Oc3ccccc3C=C2C(=O)N1 (stereo not given)	-3	·	·	·	·	·
CCN(CC)CCC(=O)N1C/C(=C/c2ccccc2)C(=O)/C(=C\c2ccccc2)C1	62*	·	2	66*	·	-10
CN(C)c1ccc(N=Nc2nccs2)cc1	51*	·	-2	·	·	-10
COc1ccc(-c2cc(C(=O)c3c(N)n(C)c(=O)n(C)c3=O)c3ccccc3n2)cc1OC	-11	-2	-7	3	12	-10
CCC(C)C1=CC(=Nc2c(C)n(C)n(-c3ccccc3)c2=O)C=C(C(C)CC)C1=O (stereo not given)	33	-6	-12	51*	9	-1
Cc1c(C(=O)NC(=S)Nc2ccc3c4c(cccc24)CC3)cccc1[N+](=O)[O-]	28	-3	9	67*	4	-2
COc1ccc(C(=O)c2coc3ccc(OC(C)=O)cc23)cc1	3	-3	2	4	-4	-4
CCc1oc(C(=O)OC)cc1CSC(=N)N	0	-1	1	13	-1	-3
CN(/N=C/c1cc(Br)cc(Br)c1O)c1cccc(C(F)(F)F)n1	58*	-3	-14	·	28	-3
COc1ccc(C2=C(c3ccc(OC)c(OC)c3)CN3CCCCC3C2)cc1 (stereo not given)	6	1	3	-11	15	1
Cc1oc2c(c1C(=O)c1ccccc1)C(=O)C(=O)c1ccccc1-2	36	9	-8	71*	-11	-10
O=C(CCC(=O)OCC(=O)c1ccc(Br)cc1)NC1CCCCC1	0	-7	-8	12	17	-7
COc1cc(/C=N/Nc2ccc([N+](=O)[O-])cc2S(=O)(=O)N2CCOCC2)cc(OC)c1OC	34	-4	-1	17	23	-6
CCC1=NN(C(=O)c2cccc(Br)c2)C(O)(c2ccc(Br)cc2)C1 (stereo not given)	32	-5	8	56*	28	6
O=S(=O)(Nc1cc(Sc2cccc3cccnc23)c(O)c2ccccc12)c1ccc(F)cc1	·	·	·	65*	·	·
O=C(COC(=O)c1ccccc1)c1ccc(S(=O)(=O)N2CCCCC2)cc1	27	-17	4	38	27	6
Cc1c(N=NC2=C(O)CC(C)(C)CC2=O)c(=O)n(-c2ccccc2)n1C	61*	-4	4	·	16	-6
Cc1ccc(S(=O)(=O)NC2=C(N3CCN(Cc4ccccc4)CC3)C(=O)c3ccccc3C2=O)cc1	5	2	0	54*	-33	6
COc1cc(/C=N/n2c(-c3ccc4c(c3)NC(=O)CO4)csc2=Nc2cccc(C)c2)ccc1O	13	-4	-5	19	7	-12
COc1ccc(CCN2C(=O)C=CC2=O)cc1OC	93*	·	1	109*	·	0
C=C(CN(C)C)C(=O)c1cc(C)ccc1C	96*	·	-12	108*	·	1
O=[N+]([O-])c1cccc(/C=N/Nc2nc(C(Cl)(Cl)Cl)nc3ccccc23)c1	-5	15*	1	-4	-41	-11
O=[N+]([O-])c1c(Nc2ccccc2O)cc(Cl)c2nonc12	107*	-5	-4	106*	93*	-2
SMILES	CXCR6 block	APJ ag	PKA-R1A act	CCR6 antagonist	APJ antag	PKA-R2B activ
Cc1cc(C)c2cc3c(N)c(C(=O)N4CCc5ccccc5C4)sc3nc2c1	0	-5	-5	1	-1	1
O=C(Nc1cccc2ccccc12)c1csc([C@@H]2O[C@H](CO)[C@H](O)[C@H](O)[C@H]2O)n1	2	·	·	·	·	·
CC1OC(CC(=O)O)CC2=C1C(=O)c1c(O)cccc1C2=O (stereo not given)	74*	·	-1	89*	·	-9
Cc1ccc(S(=O)(=O)NC2=C(N3CCN(c4ccccc4F)CC3)C(=O)c3ccccc3C2=O)cc1	24	-2	-3	37	-45	-10
O=C(NNc1ccc([N+](=O)[O-])cc1)c1ccco1	14	7	2	30	-9	-8
COc1cccc(N2CC(C(=O)Nc3nnc(SCCC4OCCO4)s3)CC2=O)c1 (stereo not given)	-6	6	-2	-4	-5	5
C[C@@H]1COc2cc(N3CCC[C@H]3CO)ccc2S(=O)(=O)N1	-3	·	·	·	·	·
O=C(/C=C/c1ccccc1)c1cc(Br)ccc(=O)c1O	19	-4	8	59*	24	-3
O=c1cc(CN2CCN(C/C=C/c3ccccc3)CC2)c2cc(O)c(-c3ccccc3)cc2o1	1	-1	-8	0	-11	16
CN(C)CCNC(=O)c1cccc(-c2cccc3nncn23)c1	4	·	·	·	·	·
O=C1C=CC(=O)N1c1ccc(O)cc1	14	-5	-3	81*	-3	4
O=C(Nc1ccc2c(c1)OCCO2)C1c2ccccc2OCC(=O)N1Cc1ccco1 (stereo not given)	2	·	·	·	·	·
O=C(NC(=S)Nc1ccc(-c2ccc(CO)o2)cc1)c1cccs1	16	-7	·	46	51*	·
O=C(Nc1cc2c3c(c1)CC(=O)N3CCC2)C1CCCCC1	2	-1	0	-9	5	2
OC(c1ccc(-c2ccccc2)cc1)c1ncc(-c2ccccc2F)[nH]1 (stereo not given)	-4	·	·	·	·	·
CN(C)c1ccc(/C=C2/C[N+](C)(C)C/C(=C/c3ccc(N(C)C)cc3)C2=O)cc1	49*	·	1	62*	·	-2
O=CC(=O)c1ccccc1	34	-3	-7	76*	12	3
Oc1ccc2ccccc2c1N=Nc1ccccc1F	11	-2	-6	33	-8	-4
COc1cc(/C=C(\C#N)c2nc3ccc(C)cc3[nH]2)cc([N+](=O)[O-])c1O	24	·	-4	51*	·	-8
Oc1ccc(C[C@H]2CNC(=S)N2C[C@H]2CCCN2C[C@H](Cc2ccccc2)N2C[C@H](Cc3ccccc3)N(CC3CCCCC3)C2=S)cc1	3	·	·	·	·	·
C/C(CCC12CC3CC(CC(C3)C1)C2)=N\NC(N)=S	21	-4	1	57*	5	-6
CC1CCN(C(=O)COC(=O)C2CCN(S(=O)(=O)c3c(Cl)cccc3Cl)CC2)CC1	4	-1	4	26	10	8
CCN1C(=O)/C(=C/C=C2\N(CC)c3cc(S(=O)(=O)N(C)C)ccc3N2c2ccccc2)SC1=S	52*	-5	-6	67*	27	3
COc1ccccc1N(C(=O)CCl)c1cn(C(C)=O)c2ccccc12	2	-3	-9	8	19	-3
